Measured values taken from ChEMBL document CHEMBL1144286, “Parallel synthesis of pteridine derivatives as potent inhibitors for hepatitis C virus NS5B RNA-dependent RNA polymerase” (Bioorg Med Chem Lett, 2005).

Biological target: RNA-directed RNA polymerase (Hepacivirus hominis, UniProt O39930)
Assay: Inhibitory concentration against RNA dependent RNA polymerase Nonstructural protein 5B of hepatitis C virus
Procedure, shortened: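 Run per an earlier published HCV NS5B RdRp procedure. Compounds were dissolved in DMSO and then transferred into assay buffer. Each was tested in duplicate, and IC50 was taken as the concentration giving 50% inhibition of polymerase activity.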

Chain of RNA-directed RNA polymerase (O39930 whole entry): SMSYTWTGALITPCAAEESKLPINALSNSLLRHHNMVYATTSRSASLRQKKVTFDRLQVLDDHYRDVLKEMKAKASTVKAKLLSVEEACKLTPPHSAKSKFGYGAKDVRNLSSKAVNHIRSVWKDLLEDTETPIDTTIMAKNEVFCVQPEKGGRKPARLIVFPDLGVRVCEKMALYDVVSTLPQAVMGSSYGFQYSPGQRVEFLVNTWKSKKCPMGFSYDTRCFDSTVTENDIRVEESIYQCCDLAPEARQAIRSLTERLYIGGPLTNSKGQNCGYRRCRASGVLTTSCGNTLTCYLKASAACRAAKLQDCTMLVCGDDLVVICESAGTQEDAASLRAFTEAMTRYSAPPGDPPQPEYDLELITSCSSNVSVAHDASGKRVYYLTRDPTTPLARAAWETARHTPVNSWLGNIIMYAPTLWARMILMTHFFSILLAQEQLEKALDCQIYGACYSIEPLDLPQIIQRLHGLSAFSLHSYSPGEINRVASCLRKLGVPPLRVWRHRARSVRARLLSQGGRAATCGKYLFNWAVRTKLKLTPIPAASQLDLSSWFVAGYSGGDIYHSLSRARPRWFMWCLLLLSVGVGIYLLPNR

SMILES	IC50 [µM]
CCCCOCCCNc1ncnc2nc(-c3ccc(F)cc3)c(-c3ccc(F)cc3)nc12	73
c1ccc(-c2nc3ncnc(N4CCCCC4)c3nc2-c2ccccc2)cc1	> 100
COc1ccc(-c2nc3ncnc(O)c3nc2-c2ccc(OC)cc2)cc1	> 100
O=c1[nH]cnc2nc3c(nc12)C1CCCCC31 (configuration not stated)	> 100
Fc1ccc(CCNc2ncnc3nc(-c4ccccc4)c(-c4ccccc4)nc23)cc1	> 100
COc1ccccc1CCNc1ncnc2nc(-c3ccc(F)cc3)c(-c3ccc(F)cc3)nc12	80
Cc1ccc(CNc2ncnc3nc(-c4ccccc4)c(-c4ccccc4)nc23)cc1	> 100
COc1cccc(-c2nc3ncnc(O)c3nc2-c2cccc(OC)c2)c1	> 100
CCNc1ncnc2nc(-c3ccccc3)c(-c3ccccc3)nc12	16
CCCCCCNc1ncnc2nc(-c3ccc(F)cc3)c(-c3ccc(F)cc3)nc12	> 100
CCCCCCNc1ncnc2nc(-c3ccccc3)c(-c3ccccc3)nc12	> 100
Oc1ncnc2nc(-c3ccccn3)c(-c3ccccn3)nc12	> 100
Fc1ccc(-c2nc3ncnc(NC4CCC4)c3nc2-c2ccc(F)cc2)cc1	2.1
O=c1[nH]cnc2nc(-c3ccccc3Cl)c(-c3ccccc3Cl)nc12	> 100
CCNc1ncnc2nc(-c3ccc(F)cc3)c(-c3ccc(F)cc3)nc12	2.9
O=[N+]([O-])c1ccc(-c2nc3ncnc(O)c3nc2-c2ccccc2)cc1	30
O=c1[nH]cnc2nc3c4ccccc4c4ccccc4c3nc12	> 100
Cc1ccc(-c2nc3ncnc(O)c3nc2-c2ccc(C)cc2)cc1	> 100
COC(=O)C1CCCN1c1ncnc2nc(-c3ccc(F)cc3)c(-c3ccc(F)cc3)nc12 (configuration not stated)	51

Next, values leading:

IC50 [µM]	SMILES
21	CN(C)c1ncnc2nc(-c3ccc(F)cc3)c(-c3ccc(F)cc3)nc12
23	O=c1[nH]cnc2nc(-c3ccccc3)c(-c3ccc([N+](=O)[O-])cc3)nc12
30	O=c1[nH]cnc2nc(-c3ccc(Br)cc3)c(-c3ccc(Br)cc3)nc12
6	CCCC(C)Nc1ncnc2nc(-c3ccccc3)c(-c3ccccc3)nc12 (configuration not stated)
26	Fc1ccc(CCNc2ncnc3nc(-c4ccc(F)cc4)c(-c4ccc(F)cc4)nc23)cc1
1.5	CCCC(C)Nc1ncnc2nc(-c3ccc(F)cc3)c(-c3ccc(F)cc3)nc12 (configuration not stated)
87	CCCCOCCCNc1ncnc2nc(-c3ccccc3)c(-c3ccccc3)nc12
10	CCCCC(CC)CNc1ncnc2nc(-c3ccc(F)cc3)c(-c3ccc(F)cc3)nc12 (configuration not stated)
58	Oc1ncnc2nc(-c3ccco3)c(-c3ccco3)nc12
15	Oc1ncnc2nc(-c3ccccc3)c(-c3ccccc3)nc12
1.3	CC1CCC(Nc2ncnc3nc(-c4ccc(F)cc4)c(-c4ccc(F)cc4)nc23)CC1 (configuration not stated)
2.9	Fc1ccc(-c2nc3ncnc(NCc4ccco4)c3nc2-c2ccc(F)cc2)cc1
3.2	Fc1ccc(-c2nc3ncnc(NC4CCCCCC4)c3nc2-c2ccc(F)cc2)cc1
0.5	Oc1ncnc2nc(-c3ccc(F)cc3)c(-c3ccc(F)cc3)nc12
13	Fc1ccc(-c2nc3ncnc(NCCc4ccccc4)c3nc2-c2ccc(F)cc2)cc1
9.6	Cc1ccc(CNc2ncnc3nc(-c4ccc(F)cc4)c(-c4ccc(F)cc4)nc23)cc1
29	c1ccc(-c2nc3ncnc(NC4CCCCCC4)c3nc2-c2ccccc2)cc1
68	Fc1ccc(-c2nc3ncnc(N4CCCCC4)c3nc2-c2ccc(F)cc2)cc1
